Measurements gathered from unrelated publications.
Compare with care: the assays were run in different laboratories.
Target: Dual specificity tyrosine-phosphorylation-regulated kinase 1A (DYRK1A, Homo sapiens, UniProt Q13627)

| Compound | read-out | action | method | concentration | endpoint | result |
| --- | --- | --- | --- | --- | --- | --- |
| O=S(=O)(NC1CCC(c2cc(F)ccc2F)(S(=O)(=O)c2ccc(Cl)cc2)CC1)C(F)(F)F (stereo not drawn) | cell-free assay |  | competition with immobilised ligand | 1 µM | remaining binding | 78% |
| COc1cc(/C=C/C(=O)CC(=O)/C=C/c2ccc(O)c(OC)c2)ccc1O | enzyme activity | inhibitor |  | 1 µM | activity vs control | 20% |
| O=C(O)c1ccc2c(c1)nc(Nc1ccc(Cl)cc1)c1ccncc12 | enzyme activity | inhibitor | radiometric | 1 µM | remaining activity | 2% |
| CCN1/C(=C/C(C)=O)Sc2ccc(OC)cc21 | cell-free assay |  |  | 0.5 µM | remaining signal | 28.9% |
| Cn1cncc1C1=CN(c2ncnc3[nH]cnc23)CCS1 | enzyme activity | inhibitor | radiometric | 2 µM | inhibition | 95.4% |
| N#Cc1cccc(Nc2nc3cc(C(=O)O)ccc3c3cnccc23)c1 | enzyme activity | inhibitor | radiometric | 1 µM | remaining activity | -1% |
| CC1(C)NC(=O)c2[nH]c3c(Cl)c(Cl)ccc3c2C1C#N (stereo not drawn) | thermal stability |  | DSF | 10 µM | ΔTm | 2.6 °C |
| O=C(O)c1ccc2c(c1)nc(Nc1ccc3ccccc3c1)c1ncncc12 | enzyme activity | inhibitor | radiometric | 1 µM | remaining activity | -1% |
| CO[C@@H](C)c1c(Nc2ccc([C@@H](N(C)C(=O)C3CCS(=O)(=O)CC3)C(F)(F)F)cc2)cnc2cc(Cl)nn12 | cell-free assay |  | competition with immobilised ligand | 1 µM | remaining binding | 92% |
| O=C(O)c1ccc2c(c1)nc(NCCc1cccc(F)c1)c1ncncc12 | enzyme activity | inhibitor | radiometric | 1 µM | remaining activity | 18% |
| Cc1cc(-n2nc(Cc3cc(F)cc(C(F)(F)F)c3)nc2C)ccc1C(N)=O | cell-free assay |  | competition with immobilised ligand | 1 µM | remaining binding | 92% |
| Cn1c2c(c3ccc(Cl)c(Cl)c31)C(C#N)C(C)(C)NC2=O (stereo not drawn) | thermal stability |  | DSF | 10 µM | ΔTm | 3.2 °C |
| O=C(O)c1ccc2c(c1)nc(NCc1ccccc1)c1ccncc12 | enzyme activity | inhibitor | radiometric | 1 µM | remaining activity | 49% |
| COc1cc2ncnc(Nc3ccc(Oc4ccccc4)cc3C)c2cc1OC | enzyme activity | inhibitor |  | 1 µM | inhibition | -1% |
| COc1cc(Nc2c(C#N)cnc3cc(OCCCN4CCN(C)CC4)c(OC)cc23)c(Cl)cc1Cl | cell-free assay |  |  | 0.5 µM | remaining signal | 99.4% |
| O=C(O)c1ccc2c(c1)nc(Nc1ccccc1)c1ccncc12 | enzyme activity | inhibitor | radiometric | 1 µM | remaining activity | 6% |
| Nc1ncnc2occ(-c3ccc(NC(=O)Nc4cc(C(F)(F)F)ccc4F)cc3)c12 | cell-free assay |  |  | 20 µM | remaining signal | 58% |
| COCCOc1nc(-c2ccc(Cl)nc2)nc2c1CN(C(=O)c1ncn3ccccc13)CC2 | cell-free assay |  | competition with immobilised ligand | 0.1 µM | remaining binding | 78% |
| O=C1Nc2ccc(Cl)cc2C1=Cc1cc(Cl)c(O)c(Cl)c1 | cell-free assay |  |  | 0.5 µM | remaining signal | 95.6% |
| CN([C@@H]1CCc2c(CC(=O)O)c3cc(S(C)(=O)=O)ccc3n2C1)S(=O)(=O)c1ccc(F)cc1 | cell-free assay |  | competition with immobilised ligand | 1 µM | remaining binding | 81% |
| O=C(O)c1ccc2c(c1)nc(Nc1ccccc1)c1ncncc12 | enzyme activity | inhibitor | radiometric | 1 µM | remaining activity | 3% |
| CCC1(CC)NC(=O)c2c(c3ccc(Cl)c(Cl)c3n2C)C1C#N (stereo not drawn) | thermal stability |  | DSF | 10 µM | ΔTm | 0.7 °C |
| CN(C)C1CCN(CC#Cc2nn(C3CCCC3)c3nc(NCc4ccccc4)ncc23)C1 (stereo not drawn) | enzyme activity | inhibitor | FRET | 10 µM | inhibition | 2% |
| O=C(O)c1ccc2c(c1)nc(NCCc1cccc(F)c1)c1ccncc12 | enzyme activity | inhibitor | radiometric | 1 µM | remaining activity | 8% |
| COc1ccc2c(O[C@@H]3C[C@H]4C(=O)N[C@]5(C(=O)O)CC5/C=C\CCCCC[C@H](NC(=O)OC5CCCC5)C(=O)N4C3)cc(-c3csc(NC(=O)C(C)C)n3)nc2c1C (stereo partly drawn) | cell-free assay |  | competition with immobilised ligand | 1 µM | remaining binding | 79% |
| CC(C)[C@H](CO)Nc1nc(Nc2cccc(Cl)c2)c2ncn(C(C)C)c2n1 | cell-free assay |  |  | 0.5 µM | remaining signal | 65.4% |
| O=C(N1CCS(=O)(=O)CC1)N1C[C@H](c2ccc(OC(F)(F)F)cc2)C[C@H](c2nc(C3CC3)no2)C1 | cell-free assay |  | competition with immobilised ligand | 1 µM | remaining binding | 100% |
| CC/C(=N\NC(=O)NCc1cccc(O)c1)c1ccc(O)c(C)c1O | enzyme activity | inhibitor |  | 0.1 µM | inhibition | -4.7% |
| O=C(O)c1cc(-c2ccc(C3CCNCC3)cc2)c2ccc(-c3ccc(C(F)(F)F)cc3)cc2c1 | cell-free assay |  | competition with immobilised ligand | 1 µM | remaining binding | 100% |
| Cn1c2c(c3ccc(Cl)c(Cl)c31)C(C#N)C1(CCNCC1)NC2=O (racemic) | thermal stability |  | DSF | 10 µM | ΔTm | 2.5 °C |
